Bioassay records as filed in PubChem BioAssay.
Most compounds without a hit are left out; they make up all but 3.1% or so of the library.
core dimer inh – HCV core protein dimerization inhibition; TR-FRET GST/Flag-core106 dimerization, 1536-well; actives 0.33% (n = 300,000); inhibition, % at 5 µM; AID 1899;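 active = inhibition above the mean of all tested compounds plus 3 SD, set per screening campaign, cut at about 45% in these data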
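Material: GST/Flag-tagged HCV core106 proteins. Incubation: 4 h, 22.5 °C incubation. Read-out basis: inhibition (%) from 671 over 617 nm ratio. Measured by: TR-FRET, excitation 340 nm, emission 617 and 671 nm.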
VIM-2 inhibitor – blocks Pseudomonas aeruginosa VIM-2 metallo-beta-lactamase. AID 1527. purified VIM-2, nitrocefin hydrolysis, epi-absorbance fluorescence. inhibition, % at 5.6 µM. actives 0.89% (n = 290,000);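 active = inhibition above the mean of all tested compounds plus 3 SD, cutoff set per screening run, cut at about 7.5% in these data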;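 also: red hydrolysis product quenches plate fluorescence so inhibitors raise well fluorescence; 0% = enzyme with DMSO and 100% = DMSO without enzyme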
SUMO HTRF inh – blocks human SUMOylation mediated by UBC9; P63279; HTRF SUMOylation assay, SAE1/SAE2 + UBC9, in vitro; inhibition, % at 35 µM; actives 0.36% (n = 290,000); AID 2006; in the data active = inhibition above about 50%, passing the limit was not always enough
Target sequence (P63279 whole entry, looked up): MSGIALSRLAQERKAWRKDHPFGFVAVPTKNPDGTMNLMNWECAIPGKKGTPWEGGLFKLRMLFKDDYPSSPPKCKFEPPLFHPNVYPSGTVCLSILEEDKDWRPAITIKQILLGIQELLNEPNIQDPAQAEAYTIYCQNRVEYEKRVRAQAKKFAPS
IMP-1 inh – blocks Pseudomonas aeruginosa IMP-1 metallo-beta-lactamase; purified IMP-1, nitrocefin hydrolysis, epi-absorbance fluorescence; inhibition, % at 5.6 µM; actives 0.45% (n = 290,000); AID 1556;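 active = inhibition above the mean plus 3 SD of all compounds in the same screening run, cut at about 4.5% in these data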;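 also: 0% = IMP-1 with DMSO and 100% = DMSO wells lacking enzyme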
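System: purified IMP-1; amount: IMP-1 0.2 nM before substrate addition; compound: single dose, 5.6 µM; times: 25 °C, 15 min preincubation, 25 min reaction; signal: Epi-absorbance via hydrolysed-nitrocefin quenching of white-plate fluorescence, 480/530 nm, EDTA stop; benchmarks: DMSO with and without IMP-1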
PHOSPHO1 inh – PHOSPHO1 (human) inhibition | AID 1565 | Q8TCT1 | inhibition, % at 13.3 µM | actives 1.1% (n = 290,000) | recombinant PHOSPHO1, absorbance phosphatase assay; in the data active = inhibition above about 60%
Target sequence (Q8TCT1 whole entry, looked up): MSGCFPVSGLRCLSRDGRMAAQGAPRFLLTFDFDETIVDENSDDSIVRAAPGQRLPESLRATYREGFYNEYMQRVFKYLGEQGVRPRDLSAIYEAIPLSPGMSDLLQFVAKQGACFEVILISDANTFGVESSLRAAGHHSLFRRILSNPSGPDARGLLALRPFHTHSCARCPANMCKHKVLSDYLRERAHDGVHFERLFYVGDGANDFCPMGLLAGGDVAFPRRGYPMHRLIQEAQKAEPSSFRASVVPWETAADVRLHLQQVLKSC
HCV NS3 hel inh – blocks Hepatitis C virus NS3 helicase unwinding | inhibition, % at 10.9 µM | NS3 helicase DNA unwinding, Cy5 molecular beacon fluorescence | actives 0.56% (n = 290,000);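 active = inhibition above the mean of all tested compounds plus 3 SD, set per campaign, cut at about 35% in these data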;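 also: 0% = DMSO wells and 100% = thioflavine S control wells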
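assay system = NS3 helicase fragment of HCV | buffer or medium = MOPS pH 6.5, MgCl2, DTT, Tween20, BSA | timing = 60 min unwinding reaction at 25 °C after ATP addition | signal = Cy5 beacon fluorescence read at start and 1 h | read-out basis = % inhibition of unwinding | control set = low DMSO, high thioflavine S at 110 µM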
An asterisk follows results filed as active; · = no result given.

SMILES	core dimer inh	VIM-2 inhibitor	SUMO HTRF inh	IMP-1 inh	PHOSPHO1 inh	HCV NS3 hel inh
COc1cccc(OCC(=O)Nc2c3c(nn2-c2ccc(F)cc2)CS(=O)(=O)C3)c1	1	0	20	-2	29	4
Cc1ccc(N2C(=O)C3C(C2=O)C(C(=O)c2ccc(Cl)cc2)N2CCCC32)cc1 (stereo unspecified)	62*	-2	11	-2	25	21
CCOc1ccc(CC(=O)NNC(=S)Nc2ccccc2)cc1Br	3	-3	-79	-3	87*	-3
Cc1cccc(-c2nnc(SCC(=O)NCc3ccc4c(c3)OCO4)n2C)c1	10	-1	12	-2	72*	-7
Cc1ccc(N2CC(C(=O)NCCC3=CCCCC3)CC2=O)cc1 (stereo unspecified)	-1	·	·	·	·	·
NNC(=O)c1nc[nH]c1C(=O)Nc1ccccn1	0	-3	-10	7.6*	36	-1
COc1ccc(/C(O)=C2/C(=O)C(=O)N(c3ncccn3)C2c2ccc(C(C)(C)C)cc2)cc1 (stereo unspecified)	12	-4	16	-3	-26	25
CCCCNC(=O)N1CCCN(c2ccc(C#N)cn2)CC1	-7	-2	5	0	19	11
CCc1cccc2c1NC(=O)[C@]21[C@@H]2C(=O)N(Cc3ccccc3)C(=O)[C@@H]2[C@@H]2CCCN21	55*	-4	6	-2	11	-3
COc1ccc(S(=O)(=O)NNC(=O)Nc2ccc(F)cc2)cc1	-14	·	·	·	·	·
CCOc1ccccc1N(C)C(=O)CCS(=O)(=O)c1ccc2c(c1)NC(=O)CO2	-7	-3	-1	-5	-1	6
CCC(=O)Nc1nc2c(OC)ccc(OC)c2s1	-3	-1	2	4.9*	-19	-6
Cc1sc2ncnc(SCC(=O)NC(=O)c3cccn3C)c2c1C	8	-2	20	-4	5	10
COC(=O)c1ccc(NC(=O)c2snnc2-c2ccccc2)cc1	2	0	-2	-1	61*	-10
CCCCN(CC)CCNC(=O)c1cc2c(-c3ccccc3F)nn(C)c2s1	-3	9.3*	29	-2	28	-77
CC(=O)N1CCc2cc(S(=O)(=O)NCC(=O)NCc3ccccc3Cl)ccc21	2	-6	6	-2	65*	2
CCCc1nn2c(=O)cc(O)nc2s1	-14	-2	8	-3	11	-1
COc1ccc(C2CC(=O)N3CN(c4ccc(C)c(Cl)c4)CSC3=C2C#N)cc1 (stereo unspecified)	4	0	23	-4	83*	32
CCOc1ccccc1C(=O)N/N=C/c1cccc2cccnc12	-3	9.2*	17	-5	4	-6
COc1ccc2oc(=O)c(C(=O)NCC3CCCO3)cc2c1 (stereo unspecified)	7	-2	52*	0	4	8
CCN(CC)C(=O)COc1ccc2c3c(c(=O)oc2c1C)CCCC3	0	8.0*	-1	0	·	0
[N-]=[N+]=NC[C@H](Cc1ccccc1)N1CC[C@@H](O)CCC1=O	12	0	6	-2	-24	1
O=C(O)c1c(C(=O)O)c(-c2ccc(F)cc2)n2c1CCC2	-2	11*	5	1	42	10
Nc1c(C=C2C=CC(=O)C=C2)c(=O)nc2sc(CC(=O)N3CCCCC3)nn12	-8	3	·	-3	18	16
CC1(c2ccccc2)NC(=S)N2C1NC(=S)N2c1ccccc1 (stereo unspecified)	-3	-4	-2	-3	61*	-1
SMILES	core dimer inh	VIM-2 inhibitor	SUMO HTRF inh	IMP-1 inh	PHOSPHO1 inh	HCV NS3 hel inh
CC(C)c1cc(NCC2CCCO2)n2c(nc3ccccc32)c1C#N (stereo unspecified)	7	9.9*	21	-2	17	-1
CCN(C(=O)COC(=O)c1ccc(N2C(=O)c3ccccc3C2=O)cc1)C1CCS(=O)(=O)C1 (stereo unspecified)	1	-3	-3	-3	44	8
Cc1ccc(S(=O)(=O)N/N=C/c2ccccc2F)cc1[N+](=O)[O-]	0	-1	6	5.9*	·	0
Cc1cc(=O)oc2c3c(cc(OCC(=O)NC(Cc4ccc(Cl)cc4)C(=O)O)c12)OC(C)(C)CC3 (stereo unspecified)	6	7	36	-2	24	-25
CC(=O)c1sccc1NC(=O)c1ccccc1C(=O)O	27	-3	-3	-3	16	19
CC(=O)NC(Cc1ccccc1C)C(=O)NC1CCN(C(=O)c2cccc(C)c2)CC1 (stereo unspecified)	-1	-5	19	-2	23	13
